Source: ChEMBL document CHEMBL1255347, “Multiclonal outbreak of Klebsiella pneumoniae producing extended-spectrum beta-lactamase CTX-M-2 and novel variant CTX-M-59 in a neonatal intensive care unit in Brazil” (2008)
Values after ≈ are worked out from the molar mass of the structure shown.

Experiments:
Klebsiella pneumoniae [1] = assay: Antimicrobial activity against CTX-M-2 and TEM-1 producing Klebsiella pneumoniae transconjugants/transformants with PFGE pulsotype F by Etest in presence of clavulanic acid; format: functional
Procedure, shortened: (§1)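 The recipient was E. coli XL1-Blue Rifr NAr. Plasmids moved by broth mating, with transconjugants selected on LB agar containing ampicillin, rifampin and nalidixic acid, each at 50 μg/ml. Where mating failed, alkaline-lysis plasmid extracts were electroporated and selected on ampicillin 50 μg/ml. β-lactam MICs were read by Etest, with and without clavulanic acid.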

Klebsiella pneumoniae [2] = assay: Antimicrobial activity against CTX-M-2 producing Klebsiella pneumoniae with PFGE pulsotype A by Etest; format: functional
Procedure, shortened: (§2)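 Clinical K. pneumoniae isolates from a neonatal ICU outbreak near São Paulo were typed by XbaI PFGE using Tenover criteria. Cultures were grown in LB broth at 37°C. Etest MICs followed the manufacturer's instructions, with cefotaxime and ceftazidime each tested with and without clavulanic acid.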

Klebsiella pneumoniae [3] = assay: Antimicrobial activity against CTX-M-2 producing Klebsiella pneumoniae with PFGE pulsotype A by Etest in presence of clavulanic acid; format: functional; procedure, shortened: as §2
Klebsiella pneumoniae [4] = assay: Antimicrobial activity against CTX-M-59 producing Klebsiella pneumoniae with PFGE pulsotype G by Etest in presence of clavulanic acid; format: functional
Procedure, shortened: (§3)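 MICs were determined by Etest strips following the manufacturer's instructions, using cefotaxime and ceftazidime each combined with clavulanic acid. The test strains were clinical NICU outbreak isolates confirmed as ESBL producers by disk diffusion. Pulsotypes were assigned by XbaI PFGE using Tenover relatedness criteria. Cultures were routinely grown in LB broth at 37°C.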

Klebsiella pneumoniae [5] = assay: Antimicrobial activity against CTX-M-59 and TEM-1 producing Klebsiella pneumoniae transconjugants/transformants with PFGE pulsotype G by Etest in presence of clavulanic acid; format: functional; procedure, shortened: as §1
Klebsiella pneumoniae [6] = assay: Antimicrobial activity against CTX-M-2 producing Klebsiella pneumoniae with PFGE pulsotype I by Etest in presence of clavulanic acid; format: functional; procedure, shortened: as §2
Klebsiella pneumoniae [7] = assay: Antimicrobial activity against SHV-5 producing Klebsiella pneumoniae with PFGE pulsotype D by Etest in presence of clavulanic acid; format: functional
Klebsiella pneumoniae [8] = assay: Antimicrobial activity against CTX-M-2 and TEM-1 producing Klebsiella pneumoniae transconjugants/transformants with PFGE pulsotype H by Etest in presence of clavulanic acid; format: functional
Klebsiella pneumoniae [9] = assay: Antimicrobial activity against CTX-M-2 producing Klebsiella pneumoniae with PFGE pulsotype F by Etest in presence of clavulanic acid; format: functional; procedure, shortened: as §2
Klebsiella pneumoniae [10] = assay: Antimicrobial activity against CTX-M-2 and TEM-1 producing Klebsiella pneumoniae transconjugants/transformants with PFGE pulsotype I by Etest in presence of clavulanic acid; format: functional; procedure, shortened: as §1
Klebsiella pneumoniae [11] = assay: Antimicrobial activity against CTX-M-2 producing Klebsiella pneumoniae with PFGE pulsotype J by Etest; format: functional
Klebsiella pneumoniae [12] = assay: Antimicrobial activity against SHV-5 producing Klebsiella pneumoniae transconjugants/transformants with PFGE pulsotype D by Etest; format: functional; procedure, shortened: as §1
Klebsiella pneumoniae [13] = assay: Antimicrobial activity against CTX-M-2 and TEM-1 producing Klebsiella pneumoniae transconjugants/transformants with PFGE pulsotype B by Etest in presence of clavulanic acid; format: functional; procedure, shortened: as §1
Klebsiella pneumoniae [14] = assay: Antimicrobial activity against CTX-M-59 producing Klebsiella pneumoniae with PFGE pulsotype E by Etest in presence of clavulanic acid; format: functional; procedure, shortened: as §3
Klebsiella pneumoniae [15] = assay: Antimicrobial activity against SHV-5 producing Klebsiella pneumoniae with PFGE pulsotype D by Etest; format: functional; procedure, shortened: as §2
Klebsiella pneumoniae [16] = assay: Antimicrobial activity against CTX-M-2 producing Klebsiella pneumoniae with PFGE pulsotype H by Etest; format: functional; procedure, shortened: as §2
Klebsiella pneumoniae [17] = assay: Antimicrobial activity against CTX-M-59 producing Klebsiella pneumoniae with PFGE pulsotype E by Etest; format: functional
Klebsiella pneumoniae [18] = assay: Antimicrobial activity against CTX-M-59 and TEM-1 producing Klebsiella pneumoniae transconjugants/transformants with PFGE pulsotype E by Etest in presence of clavulanic acid; format: functional; procedure, shortened: as §1
Escherichia coli [19] = assay: Antimicrobial activity against Escherichia coli str. K-12 substr. DH10B harboring plasmid CTX-M-2 in presence of clavulanic acid; format: functional; settings: K-12 DH10B
Procedure, shortened: (§4)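 blaCTX-M PCR products were cut with XbaI/BamHI and cloned into pBC-SK(−), then electroporated into E. coli DH10B. Transformants were selected on LB agar with ampicillin 50 μg/ml and chloramphenicol 30 μg/ml, and sequences were confirmed. These clones were used for β-lactam MICs, with and without clavulanic acid.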

Klebsiella pneumoniae [20] = assay: Antimicrobial activity against CTX-M-59 producing Klebsiella pneumoniae with PFGE pulsotype G by Etest; format: functional; procedure, shortened: as §2
Klebsiella pneumoniae [21] = assay: Antimicrobial activity against CTX-M-2 and TEM-1 producing Klebsiella pneumoniae transconjugants/transformants with PFGE pulsotype J by Etest in presence of clavulanic acid; format: functional; procedure, shortened: as §1
Klebsiella pneumoniae [22] = assay: Antimicrobial activity against CTX-M-2 producing Klebsiella pneumoniae with PFGE pulsotype B by Etest in presence of clavulanic acid; format: functional; procedure, shortened: as §2
Escherichia coli [23] = assay: Antimicrobial activity against Escherichia coli str. K-12 substr. DH10B harboring plasmid CTX-M-2; format: functional; settings: K-12 DH10B; procedure, shortened: as §4
Klebsiella pneumoniae [24] = assay: Antimicrobial activity against CTX-M-2 producing Klebsiella pneumoniae with PFGE pulsotype I by Etest; format: functional
Klebsiella pneumoniae [25] = assay: Antimicrobial activity against CTX-M-59 producing Klebsiella pneumoniae with PFGE pulsotype C by Etest; format: functional
Klebsiella pneumoniae [26] = assay: Antimicrobial activity against CTX-M-2 producing Klebsiella pneumoniae with PFGE pulsotype J by Etest in presence of clavulanic acid; format: functional; procedure, shortened: as §2
Klebsiella pneumoniae [27] = assay: Antimicrobial activity against CTX-M-2 producing Klebsiella pneumoniae with PFGE pulsotype B by Etest; format: functional; procedure, shortened: as §2
Escherichia coli [28] = assay: Antimicrobial activity against CTX-M-2 and TEM-1 producing Escherichia coli transconjugants/transformants with PFGE pulsotype A by Etest in presence of clavulanic acid
Escherichia coli [29] = assay: Antimicrobial activity against Escherichia coli str. K-12 substr. DH10B harboring plasmid CTX-M-59; format: functional; settings: K-12 DH10B; procedure, shortened: as §4
Escherichia coli [30] = assay: Antimicrobial activity against Escherichia coli str. K-12 substr. DH10B harboring plasmid CTX-M-59 in presence of clavulanic acid; format: functional; settings: K-12 DH10B; procedure, shortened: as §4
Klebsiella pneumoniae [31] = assay: Antimicrobial activity against CTX-M-59 producing Klebsiella pneumoniae with PFGE pulsotype C by Etest in presence of clavulanic acid; format: functional; procedure, shortened: as §2
Klebsiella pneumoniae [32] = assay: Antimicrobial activity against CTX-M-59 and TEM-1 producing Klebsiella pneumoniae transconjugants/transformants with PFGE pulsotype C by Etest in presence of clavulanic acid; format: functional; procedure, shortened: as §1
Klebsiella pneumoniae [33] = assay: Antimicrobial activity against CTX-M-2 producing Klebsiella pneumoniae with PFGE pulsotype H by Etest in presence of clavulanic acid; format: functional
Procedure, shortened: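 Etest strips used per manufacturer's instructions to read MICs of cefotaxime and ceftazidime, each with clavulanic acid, on clinical NICU K. pneumoniae outbreak isolates. Isolates were typed by XbaI PFGE using Tenover criteria and routinely grown in LB broth at 37°C.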

Klebsiella pneumoniae [34] = assay: Antimicrobial activity against CTX-M-2 producing Klebsiella pneumoniae with PFGE pulsotype F by Etest; format: functional
Klebsiella pneumoniae [35] = assay: Antimicrobial activity against SHV-5 producing Klebsiella pneumoniae transconjugants/transformants with PFGE pulsotype D by Etest in presence of clavulanic acid; format: functional; procedure, shortened: as §1

Question: `CO/N=C(\C(=O)N[C@@H]1C(=O)N2C(C(=O)O)=C(COC(C)=O)CS[C@H]12)c1csc(N)n1` [CEFOTAXIME] was tested. Which MIC (Klebsiella pneumoniae [1]) did it give?
Answer: Its MIC is 0.125 µg/mL.

Question: And the MIC (Klebsiella pneumoniae [2])?
Answer: Its MIC is over 256 µg/mL.

Question: And the MIC (Klebsiella pneumoniae [3])?
Answer: The MIC was 0.094 µg/mL.

Question: And the MIC (Klebsiella pneumoniae [4])?
Answer: Its MIC is 0.5 µg/mL.

Question: And the MIC (Klebsiella pneumoniae [5])?
Answer: The MIC was 0.19 µg/mL.

Question: What about the MIC (Klebsiella pneumoniae [6]) of the same compound?
Answer: The MIC was 0.094 µg/mL.

Question: What about the MIC (Klebsiella pneumoniae [7]) of the same compound?
Answer: The MIC was 0.047 µg/mL.

Question: And the MIC (Klebsiella pneumoniae [8])?
Answer: Its MIC is 0.94 µg/mL.

Question: What about the MIC (Klebsiella pneumoniae [9]) of the same compound?
Answer: Its MIC is 0.094 µg/mL.

Question: And the MIC (Klebsiella pneumoniae [10])?
Answer: The MIC was 0.125 µg/mL.

Question: And the MIC (Klebsiella pneumoniae [11])?
Answer: Its MIC is over 256 µg/mL.

Question: What about the MIC (Klebsiella pneumoniae [12]) of the same compound?
Answer: Its MIC is 12 µg/mL (≈ 26.3 µM).

Question: And the MIC (Klebsiella pneumoniae [13])?
Answer: Its MIC is 0.094 µg/mL.

Question: What about the MIC (Klebsiella pneumoniae [14]) of the same compound?
Answer: Its MIC is 0.125 µg/mL.

Question: And the MIC (Klebsiella pneumoniae [15])?
Answer: Its MIC is 48 µg/mL (≈ 105 µM).

Question: And the MIC (Klebsiella pneumoniae [16])?
Answer: Its MIC is over 256 µg/mL.

Question: What about the MIC (Klebsiella pneumoniae [17]) of the same compound?
Answer: Its MIC is over 256 µg/mL.

Question: And the MIC (Klebsiella pneumoniae [18])?
Answer: The MIC was 0.25 µg/mL.

Question: What about the MIC (Escherichia coli [19]) of the same compound?
Answer: The MIC was 0.094 µg/mL.

Question: And the MIC (Klebsiella pneumoniae [20])?
Answer: Its MIC is over 256 µg/mL.

Question: What about the MIC (Klebsiella pneumoniae [21]) of the same compound?
Answer: Its MIC is 0.125 µg/mL.

Question: And the MIC (Klebsiella pneumoniae [22])?
Answer: Its MIC is 0.094 µg/mL.

Question: And the MIC (Escherichia coli [23])?
Answer: The MIC was 128 µg/mL (≈ 281 µM).

Question: What about the MIC (Klebsiella pneumoniae [24]) of the same compound?
Answer: The MIC was over 256 µg/mL.

Question: What about the MIC (Klebsiella pneumoniae [25]) of the same compound?
Answer: The MIC was over 256 µg/mL.

Question: What about the MIC (Klebsiella pneumoniae [26]) of the same compound?
Answer: Its MIC is 0.094 µg/mL.

Question: And the MIC (Klebsiella pneumoniae [27])?
Answer: The MIC was over 256 µg/mL.

Question: And the MIC (Escherichia coli [28])?
Answer: Its MIC is 0.094 µg/mL.

Question: And the MIC (Escherichia coli [29])?
Answer: The MIC was 96 µg/mL (≈ 211 µM).

Question: And the MIC (Escherichia coli [30])?
Answer: The MIC was 0.094 µg/mL.

Question: And the MIC (Klebsiella pneumoniae [31])?
Answer: The MIC was 0.094 µg/mL.

Question: And the MIC (Klebsiella pneumoniae [32])?
Answer: Its MIC is 0.19 µg/mL.

Question: What about the MIC (Klebsiella pneumoniae [33]) of the same compound?
Answer: Its MIC is 1 µg/mL.

Question: What about the MIC (Klebsiella pneumoniae [34]) of the same compound?
Answer: The MIC was over 256 µg/mL.

Question: What about the MIC (Klebsiella pneumoniae [35]) of the same compound?
Answer: Its MIC is 0.47 µg/mL.
